# Most compounds without a hit are left out; they make up all but 0.98% or so of the library.
# Yeast lifespan up: yeast lifespan extension | S. cerevisiae growth with nicotinamide, OD615; deaD strain in restrictive glucose medium | inhibition of the nicotinamide effect, % at 10 µM | 130,000 compounds, 0.68% hits | AID 775;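 active = inhibition above a set limit, placed 3 SD over the median of all compounds, cut at about 26% in these data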;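 also: 0% = nicotinamide-treated wells and 100% = cells grown without nicotinamide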
#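 Buffer or medium: CSMM-D glucose medium, restrictive; test system: modified budding yeast, DeaD strain; compound: single dose 10 µM compound, 0.25% DMSO; schedule: culture preincubation 4 h, compound exposure 48 h, both 30 °C; detection: optical density (absorbance) at 615 nm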
# S1P3 antag-1: antagonists of human S1P3 receptor; Q99500; CHO S1P3 NFAT-BLA reporter, FRET fluorescence, antagonist mode; inhibition, % at 4.98 µM; 170,000 compounds, 0.27% hits; AID 485;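 active = inhibition above the plate cutoff, the mean inhibition of test wells on that plate plus 3 SD, cut at about 28% in these data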;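 also: cells challenged with S1P at its EC80 of 0.8 µM; blue over green emission ratio from cleaved BLA substrate after 4 h stimulation; 0% = S1P-stimulated wells and 100% = unstimulated DMSO-only wells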
# Target sequence (Q99500 whole entry, looked up): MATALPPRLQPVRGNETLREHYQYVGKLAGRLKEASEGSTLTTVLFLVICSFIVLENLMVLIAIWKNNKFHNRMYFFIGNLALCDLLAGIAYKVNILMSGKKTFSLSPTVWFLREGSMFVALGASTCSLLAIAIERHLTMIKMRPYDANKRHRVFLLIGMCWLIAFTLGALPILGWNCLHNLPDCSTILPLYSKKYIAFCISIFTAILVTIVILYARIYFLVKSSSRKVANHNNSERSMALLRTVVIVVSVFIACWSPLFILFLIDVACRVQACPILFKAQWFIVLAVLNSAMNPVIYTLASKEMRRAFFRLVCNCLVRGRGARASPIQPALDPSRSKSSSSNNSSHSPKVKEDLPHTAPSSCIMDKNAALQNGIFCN
# Yeast growth inh: chemicals that inhibit yeast BB579 growth in restrictive medium (lifespan-shortening candidates) | inhibition, % at 10 µM | 140,000 compounds, 0.51% hits | S. cerevisiae BB579 growth, OD615, 48 h;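 active = inhibition above a set limit, 3 SD over the mean compound inhibition, cut at about 44% in these data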
#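 Test system: DeaD yeast strain BB579 / Buffer or medium: restrictive glucose-based CSMM-D medium / Doses: single 10 µM dose / Schedule: 4 h cell preincubation, 48 h compound exposure, 30 °C humidified / Technique: culture absorbance at 615 nm / Controls: amphotericin B positive control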
# S1P3 antag-2: confirmation of human S1P3 receptor antagonists; shares compounds with S1P3 antag-1; CHO S1P3 NFAT-BLA reporter, FRET, antagonist mode; inhibition, % at 4.98 µM; 240 compounds, 30% hits;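 active = inhibition above the hit threshold that was computed for the earlier primary screen, cut at about 30% in these data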;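 also: 0% = S1P-stimulated wells and 100% = unstimulated DMSO-only wells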
# Starred values were filed as active, the others as inactive; nt = not tested or not shown.
SMILES,Yeast lifespan up,S1P3 antag-1,Yeast growth inh,S1P3 antag-2
O=C(O)CSc1nc(-c2ccccc2)nc2c1oc1ccccc12,-9,10,-33,nt
Cc1nc2ccccc2c2c1C(=O)N(C)C2=O,-9,11,66*,nt
CCN1/C(=C/C=C/c2oc3ccc(-c4ccccc4)cc3[n+]2CC)Oc2ccc(-c3ccccc3)cc21,nt,31*,nt,54*
C=CC[n+]1ccc(/C=C2\C=Cc3cc(C)ccc3N2CC)c2ccccc21,nt,30*,nt,39*
O=C1/C(=C/c2ccncc2)SC(=S)N1N1CCOCC1,nt,0,nt,nt
COC(=O)C(C)(C)ONC(=O)Nc1ccccc1Cl,nt,39*,nt,-8
COc1ccc(-c2n[nH]c(C)c2-c2ccc(Cl)cc2)c(O)c1OC,-9,-27,-75,nt
CCOc1ccccc1OCCCCCc1c(C)n[nH]c1C,-7,-3,-19,nt
Cc1nnc2c(Oc3ccccc3)nc3ccccc3n12,-27,nt,-3,nt
Oc1ccc(COCc2ccccc2)c2cccnc12,-16,-24,99*,nt
O=C(NC(Nc1nc2ccc([N+](=O)[O-])cc2s1)(C(F)(F)F)C(F)(F)F)c1ccccc1Cl,6,70*,34,53*
CCC(=NCc1ccccc1)C1=C(O)C(C(=O)OC)C(C)(C)CC1=O (stereo unspecified),11,-16,-38,nt
CCCn1c(C)cc(/C=C(\C#N)C(=O)OCC(=O)Nc2ccc(OC)c(Cl)c2)c1C,-1,92*,-17,-16
On1c(-c2ccccc2)nc2ccccc21,nt,-7,nt,nt
CCOC(=O)c1c(NC(=O)c2cccnc2)sc(C)c1C,-23,nt,-27,nt
CCCn1c(CNc2ccccc2O)nc2ccccc21,4,-11,45*,nt
Cc1cc(C(C)C)n2c(nc3ccccc32)c1C#N,nt,-5,nt,nt
CCn1cc(C(=O)OCc2ccccc2)c(=O)c2ccc(C)nc21,0,22,-46,nt
COc1ccc(-c2[nH]ncc2-c2cscn2)c(O)c1,nt,-15,nt,nt
CCN1/C(=C/c2ccc3cc(C)ccc3[n+]2CC)Sc2ccccc21,-11,33*,98*,34*
Cn1c(=O)c2cn3ncccc3c2n(C)c1=O,-8,-14,15,nt
CN1C(=O)C(O)(c2nnc(-c3ccccc3)o2)c2ccccc21 (stereo unspecified),nt,-4,nt,nt
COc1cc(/C=C2/C(=O)NN(c3cccc(C)c3)C2=O)cc([N+](=O)[O-])c1O,nt,-18,nt,nt
O=C(NC(Nc1nc2ccc([N+](=O)[O-])cc2s1)(C(F)(F)F)C(F)(F)F)c1cccnc1,0,3,-20,nt
Oc1ccc(CN2CCN(c3ccccc3)CC2)c2cccnc12,nt,nt,-23,nt
SMILES,Yeast lifespan up,S1P3 antag-1,Yeast growth inh,S1P3 antag-2
Cc1nn2c(-c3ccccc3)nnc2c2ccccc12,-29,6,20,nt
COc1ccc(/C(N)=N/OC(=O)Cc2ccccc2[N+](=O)[O-])cc1,-3,3,-40,nt
COc1ccc2ncc(S(=O)(=O)c3ccccc3)c(N3CCC4(CC3)OCCO4)c2c1,12,-20,-6,nt
Cc1cc(Nc2cccc(Cl)c2)nc(NCc2ccccc2)n1,-5,32*,-15,10
Cc1cccc(OCC(=O)Nc2ccc3c(c2)nc(CN2CCCCC2)n3C)c1,nt,30*,nt,-11
O/N=C/c1ccc(OCc2ccccc2)c(Cl)c1,-5,-13,-20,nt
CCn1c(COc2cccc(C)c2C)nnc1SCC(=O)N1CCN(c2ccc(OC)cc2)CC1,-2,nt,-71,nt
CCOC(=O)c1cc(NC(=O)c2cccnc2)ccc1N1CCOCC1,nt,2,nt,nt
CN(Cc1ccccc1)CC(O)COc1ccc(CNCCc2cccnc2)cc1 (stereo unspecified),nt,31*,nt,-14
COCc1nc2ccccc2n1CCCOc1ccccc1,-13,-4,-46,nt
O=C(OC(C(=O)Nc1cccc(C(F)(F)F)c1)c1ccccc1)C1CCCCC1 (stereo unspecified),0,37*,-31,30*
C/C(Cn1nnc2ccccc21)=N\NC(=O)c1cccc(Br)c1,5,29*,-22,-6
O=C(COC(=O)c1ccccc1NC(=O)c1ccccc1)c1ccc([N+](=O)[O-])cc1,-18,nt,-55,nt
COC(=O)c1ccc(N/C=C/C(=O)c2ccc(OC)c(OC)c2)cc1,-2,nt,-15,nt
CC(C)(C)NC(=O)CN(C(=O)CS(=O)CC(=O)Nc1ccc(F)cc1)c1ccc(F)c(Cl)c1 (stereo unspecified),8,-2,-2,nt
CCOC(=O)c1c(NC(=O)C2C3CCC(O3)C2C(=O)O)sc(C)c1-c1ccc(F)cc1 (stereo unspecified),-10,nt,-40,nt
Cc1cc(N/N=C/c2ccc([N+](=O)[O-])o2)nc2ccccc12,nt,10,nt,nt
CN(CCCC(=O)Nc1ccncc1)S(=O)(=O)c1ccc(Cl)cc1,5,12,-26,nt
COc1cccc(Cn2c(=S)[nH]c3ccc(N4CCOCC4)cc3c2=O)c1,-18,nt,-16,nt
CC1(C)CC(=O)C2=C(C1)OC1=C(C(=O)CC(C)(C)C1)C2c1ccc(O)c([N+](=O)[O-])c1,nt,-4,nt,nt
O=C(N/N=C/c1sc2ccccc2c1O)c1ccccc1,1,-23,10,nt
COc1ccc(-c2c/c(=N\c3nc(-c4ccccc4)c(C)s3)c3ccccc3o2)cc1O,-4,nt,-33,nt
O=C1CCCC2=C1C(c1ccc(O)cc1)c1c(ccc3ccccc13)N2 (stereo unspecified),nt,-26,nt,nt
Cc1cc(C)c(C)c(S(=O)(=O)N2CCN(C(=O)CCC(=O)N3CCOCC3)CC2)c1C,nt,31*,nt,-10
CC[C@@H]1C=C(C)C[C@H](C)C[C@H](OC)[C@H]2O[C@@](O)(C(=O)C(=O)N3CCCC[C@H]3C(=O)O[C@H](/C(C)=C/[C@@H]3CC[C@@H](O)[C@H](OC)C3)[C@H](C)[C@@H](O)CC1=O)[C@H](C)C[C@@H]2OC,12,89*,-2,105*
SMILES,Yeast lifespan up,S1P3 antag-1,Yeast growth inh,S1P3 antag-2
Cc1nnc(SCC(=O)Nc2ccc3c(c2)OCO3)o1,-4,nt,-60,nt
O=S(=O)(Nc1ccncc1Cl)c1cc(Cl)ccc1Cl,nt,-14,nt,nt
O=C1/C(=C/c2ccncc2)SC(=S)N1Cc1ccccc1,nt,9,nt,nt
CCC(C)(C)NC(=O)C(OC(=O)c1cc2sccc2n1C)c1ccc(OC)cc1 (stereo unspecified),-1,-14,-36,nt
CCCCCCCCn1ccc(=N)cc1,nt,35*,nt,-6
OC(COc1ccc2ccccc2c1Br)Cn1cnc(-c2ccccc2)c1 (stereo unspecified),-14,nt,93*,nt
O=[N+]([O-])c1ccc(C(O)C(CO)NC(=S)Nc2ccccc2)cc1 (stereo unspecified),nt,8,nt,nt
CCC(O)C1CCN(C(=O)c2cc(COc3ccc4ncccc4c3)on2)CC1 (stereo unspecified),nt,33*,nt,8
Cc1cc(=O)[nH]c(CN2CCOCC2)n1,nt,6,nt,nt
CCOC(=O)c1ccc(Oc2cn[nH]c2-c2ccc(O)cc2O)cc1,nt,29*,nt,-16
COc1ccc(NC(=O)c2ccco2)cc1S(=O)(=O)N1CCOCC1,nt,1,nt,nt
O=C(/C=C/c1cn(CC(O)CN2CCCCC2)c2ccccc12)c1cccs1 (stereo unspecified),0,32*,-28,9
CCc1ccc(N2CC(O)(c3cccs3)[N+]3=C2SCCC3)cc1 (stereo unspecified),nt,-2,nt,nt
O=C(c1ccco1)N1CCN(S(=O)(=O)/C=C/c2ccccc2)CC1,nt,30*,nt,-18
Cc1ccc(-n2c(C)cc(C(=O)CSc3nnnn3C)c2C)cc1,-8,4,-46,nt
COC(=O)c1ccc(N2CCN(C(=O)c3ccccc3)CC2)c(NC(C)=O)c1,nt,40*,nt,-11
Cc1cc(C(=O)CSc2nc3ccccc3c(=O)n2C)c(C)n1CC1CCCO1 (stereo unspecified),nt,33*,nt,37*
CC1CCC(NCc2ccco2)CC1 (stereo unspecified),-10,nt,-11,nt

# High-throughput results: PubChem BioAssay, several laboratories
